# Assay results reported in ChEMBL document CHEMBL1765047, “Synthesis and in vivo evaluation of (S)-6-(4-fluorophenoxy)-3-((1-[11C]methylpiperidin-3-yl)methyl)-2-o-tolylquinazolin-4(3H)-one, a potential PET tracer for growth hormone secretagogue receptor (GHSR)” (Bioorg Med Chem, 2011).
# Assays:
# Brain [1] = assay: Drug uptake in CD1 mouse brain at 0.1 mCi, iv after 10 mins by gamma scintillation counting; format: ADME, organism-based; conditions: in vivo
# In short: (§1)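 Baseline regional brain study in male CD1 mice (23-28 g) injected via tail vein with 0.1 mCi tracer in 0.2 mL saline (~4000 mCi/μmol). Killed at 10, 30, 60 or 90 min; brain regions dissected on ice, weighed and gamma-counted with injectate standards. Reported as %ID/g tissue, mean ± SD, n=3.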
# [2] = Drug uptake in CD1 mouse adrenal at 0.1 mCi, iv after 10 mins by gamma scintillation counting; format: ADME, organism-based, Adrenal gland; conditions: in vivo
# In short: (§2)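 Baseline whole-body distribution in male CD1 mice (23-28 g). Tracer 0.1 mCi in 0.2 mL saline (~4000 mCi/μmol) into lateral tail vein. Cervical dislocation at 10, 30 or 90 min; organs dissected on ice, weighed, gamma-counted alongside injectate aliquots as standards. Reported as %ID/g tissue, mean ± SD, n=5.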
# Hypothalamus [3] = assay: Drug uptake in CD1 mouse hypothalamus at 0.1 mCi, iv after 10 mins by gamma scintillation counting; format: ADME, organism-based; conditions: in vivo; in short: as §1
# [4] = Drug uptake in CD1 mouse testis at 0.1 mCi, iv after 90 mins in presence of (S)-6-(4-Fluorophenoxy)-3-(piperidin-3-ylmethyl)-2-o-tolylquinazolin-4(3H)-one; format: ADME, organism-based; conditions: in vivo, 1.5 h
# In short: (§3)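 Blockade arm: male CD1 mice (23-28 g) given 1 mg/kg blocker s.c. in saline/alcohol 9:1, or vehicle alone, 15 min before tail-vein tracer (0.1 mCi in 0.2 mL saline, ~4000 mCi/μmol). Killed by cervical dislocation at 90 min; organs dissected on ice, weighed, gamma-counted against injectate standards; %ID/g tissue, mean ± SD, n=5.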
# [5] = Drug uptake in CD1 mouse testis at 0.1 mCi, iv after 90 mins by gamma scintillation counting; format: ADME, organism-based; conditions: in vivo, 1.5 h; in short: as §2
# Liver [6] = assay: Drug uptake in CD1 mouse liver at 0.1 mCi, iv after 10 mins by gamma scintillation counting; format: ADME, organism-based; conditions: in vivo; in short: as §2
# Cortex [7] = assay: Drug uptake in CD1 mouse cortex at 0.1 mCi, iv after 30 mins by gamma scintillation counting; format: ADME, organism-based; conditions: in vivo, 0.5 h; in short: as §1
# Cerebellum [8] = assay: Drug uptake in CD1 mouse cerebellum at 0.1 mCi, iv after 10 mins by gamma scintillation counting; format: ADME, organism-based; conditions: in vivo; in short: as §1
# Heart [9] = assay: Drug uptake in CD1 mouse heart at 0.1 mCi, iv after 90 mins in presence of (S)-6-(4-Fluorophenoxy)-3-(piperidin-3-ylmethyl)-2-o-tolylquinazolin-4(3H)-one; format: ADME, organism-based; conditions: in vivo, 1.5 h; in short: as §3
# Blood [10] = assay: Drug uptake in CD1 mouse blood at 0.1 mCi, iv after 30 mins by gamma scintillation counting; format: ADME, organism-based; conditions: in vivo, 0.5 h; in short: as §2
# [11] = Drug uptake in CD1 mouse adrenal at 0.1 mCi, iv after 30 mins by gamma scintillation counting; format: ADME, organism-based, Adrenal gland; conditions: in vivo, 0.5 h; in short: as §2
# Cortex [12] = assay: Drug uptake in CD1 mouse cortex at 0.1 mCi, iv after 60 mins by gamma scintillation counting; format: ADME, organism-based; conditions: in vivo, 1 h; in short: as §1
# Brain [13] = assay: Drug uptake in CD1 mouse brain at 0.1 mCi, iv after 30 mins by gamma scintillation counting; format: ADME, organism-based; conditions: in vivo, 0.5 h; in short: as §1
# Hypothalamus [14] = assay: Drug uptake in CD1 mouse hypothalamus at 0.1 mCi, iv after 30 mins by gamma scintillation counting; format: ADME, organism-based; conditions: in vivo, 0.5 h; in short: as §1
# Blood [15] = assay: Drug uptake in CD1 mouse blood at 0.1 mCi, iv after 10 mins by gamma scintillation counting; format: ADME, organism-based; conditions: in vivo; in short: as §2
# Cerebellum [16] = assay: Drug uptake in CD1 mouse cerebellum at 0.1 mCi, iv after 60 mins by gamma scintillation counting; format: ADME, organism-based; conditions: in vivo, 1 h; in short: as §1
# Cerebellum [17] = assay: Drug uptake in CD1 mouse cerebellum at 0.1 mCi, iv after 90 mins by gamma scintillation counting; format: ADME, organism-based; conditions: in vivo, 1.5 h; in short: as §1
# Muscle tissue [18] = assay: Drug uptake in CD1 mouse muscle at 0.1 mCi, iv after 90 mins by gamma scintillation counting; format: ADME, organism-based; conditions: in vivo, 1.5 h; in short: as §2
# [19] = Drug uptake in CD1 mouse testis at 0.1 mCi, iv after 10 mins by gamma scintillation counting; format: ADME, organism-based; conditions: in vivo; in short: as §2
# [20] = Lipophilicity, log D of the compound; format: physicochemical; conditions: octanol/water
# In short: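 Computed in silico rather than measured experimentally, for pH 7.4 (log D7.4), using a log P/log D prediction program.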
# Brain [21] = assay: Drug uptake in CD1 mouse brain at 0.1 mCi, iv after 60 mins by gamma scintillation counting; format: ADME, organism-based; conditions: in vivo, 1 h; in short: as §1
# Lung [22] = assay: Drug uptake in CD1 mouse lung at 0.1 mCi, iv after 90 mins by gamma scintillation counting; format: ADME, organism-based; conditions: in vivo, 1.5 h; in short: as §2
# Hippocampus [23] = assay: Drug uptake in CD1 mouse hippocampus at 0.1 mCi, iv after 90 mins by gamma scintillation counting; format: ADME, organism-based; conditions: in vivo, 1.5 h; in short: as §1
# Hippocampus [24] = assay: Drug uptake in CD1 mouse hippocampus at 0.1 mCi, iv after 30 mins by gamma scintillation counting; format: ADME, organism-based; conditions: in vivo, 0.5 h; in short: as §1
# [25] = Drug uptake in CD1 mouse testis at 0.1 mCi, iv after 30 mins by gamma scintillation counting; format: ADME, organism-based; conditions: in vivo, 0.5 h; in short: as §2
# Heart [26] = assay: Drug uptake in CD1 mouse heart at 0.1 mCi, iv after 30 mins by gamma scintillation counting; format: ADME, organism-based; conditions: in vivo, 0.5 h; in short: as §2
# Cerebellum [27] = assay: Drug uptake in CD1 mouse cerebellum at 0.1 mCi, iv after 30 mins by gamma scintillation counting; format: ADME, organism-based; conditions: in vivo, 0.5 h; in short: as §1
# Heart [28] = assay: Drug uptake in CD1 mouse heart at 0.1 mCi, iv after 10 mins by gamma scintillation counting; format: ADME, organism-based; conditions: in vivo; in short: as §2
# Muscle tissue [29] = assay: Drug uptake in CD1 mouse muscle at 0.1 mCi, iv after 90 mins in presence of (S)-6-(4-Fluorophenoxy)-3-(piperidin-3-ylmethyl)-2-o-tolylquinazolin-4(3H)-one; format: ADME, organism-based; conditions: in vivo, 1.5 h; in short: as §3
# Hippocampus [30] = assay: Drug uptake in CD1 mouse hippocampus at 0.1 mCi, iv after 10 mins by gamma scintillation counting; format: ADME, organism-based; conditions: in vivo; in short: as §1
# Heart [31] = assay: Drug uptake in CD1 mouse heart at 0.1 mCi, iv after 90 mins by gamma scintillation counting; format: ADME, organism-based; conditions: in vivo, 1.5 h; in short: as §2
# Lung [32] = assay: Drug uptake in CD1 mouse lung at 0.1 mCi, iv after 90 mins in presence of (S)-6-(4-Fluorophenoxy)-3-(piperidin-3-ylmethyl)-2-o-tolylquinazolin-4(3H)-one; format: ADME, organism-based; conditions: in vivo, 1.5 h; in short: as §3
# Liver [33] = assay: Drug uptake in CD1 mouse liver at 0.1 mCi, iv after 90 mins in presence of (S)-6-(4-Fluorophenoxy)-3-(piperidin-3-ylmethyl)-2-o-tolylquinazolin-4(3H)-one; format: ADME, organism-based; conditions: in vivo, 1.5 h; in short: as §3
# Hypothalamus [34] = assay: Drug uptake in CD1 mouse hypothalamus at 0.1 mCi, iv after 60 mins by gamma scintillation counting; format: ADME, organism-based; conditions: in vivo, 1 h; in short: as §1
# [35] = Drug uptake in CD1 mouse adrenal at 0.1 mCi, iv after 90 mins in presence of (S)-6-(4-Fluorophenoxy)-3-(piperidin-3-ylmethyl)-2-o-tolylquinazolin-4(3H)-one; format: ADME, organism-based, Adrenal gland; conditions: in vivo, 1.5 h; in short: as §3
# Liver [36] = assay: Drug uptake in CD1 mouse liver at 0.1 mCi, iv after 30 mins by gamma scintillation counting; format: ADME, organism-based; conditions: in vivo, 0.5 h; in short: as §2
# Blood [37] = assay: Drug uptake in CD1 mouse blood at 0.1 mCi, iv after 90 mins in presence of (S)-6-(4-Fluorophenoxy)-3-(piperidin-3-ylmethyl)-2-o-tolylquinazolin-4(3H)-one; format: ADME, organism-based; conditions: in vivo, 1.5 h; in short: as §3
# Lung [38] = assay: Drug uptake in CD1 mouse lung at 0.1 mCi, iv after 30 mins by gamma scintillation counting; format: ADME, organism-based; conditions: in vivo, 0.5 h; in short: as §2
# [39] = Drug uptake in CD1 mouse adrenal at 0.1 mCi, iv after 90 mins by gamma scintillation counting; format: ADME, organism-based, Adrenal gland; conditions: in vivo, 1.5 h; in short: as §2
# Hypothalamus [40] = assay: Drug uptake in CD1 mouse hypothalamus at 0.1 mCi, iv after 90 mins by gamma scintillation counting; format: ADME, organism-based; conditions: in vivo, 1.5 h; in short: as §1
# Cortex [41] = assay: Drug uptake in CD1 mouse cortex at 0.1 mCi, iv after 90 mins by gamma scintillation counting; format: ADME, organism-based; conditions: in vivo, 1.5 h; in short: as §1
# Hippocampus [42] = assay: Drug uptake in CD1 mouse hippocampus at 0.1 mCi, iv after 60 mins by gamma scintillation counting; format: ADME, organism-based; conditions: in vivo, 1 h; in short: as §1
# Muscle tissue [43] = assay: Drug uptake in CD1 mouse muscle at 0.1 mCi, iv after 10 mins by gamma scintillation counting; format: ADME, organism-based; conditions: in vivo; in short: as §2
# Blood [44] = assay: Drug uptake in CD1 mouse blood at 0.1 mCi, iv after 90 mins by gamma scintillation counting; format: ADME, organism-based; conditions: in vivo, 1.5 h; in short: as §2
# Muscle tissue [45] = assay: Drug uptake in CD1 mouse muscle at 0.1 mCi, iv after 30 mins by gamma scintillation counting; format: ADME, organism-based; conditions: in vivo, 0.5 h; in short: as §2
# Liver [46] = assay: Drug uptake in CD1 mouse liver at 0.1 mCi, iv after 90 mins by gamma scintillation counting; format: ADME, organism-based; conditions: in vivo, 1.5 h; in short: as §2
# Brain [47] = assay: Drug uptake in CD1 mouse brain at 0.1 mCi, iv after 90 mins by gamma scintillation counting; format: ADME, organism-based; conditions: in vivo, 1.5 h; in short: as §1
# Cortex [48] = assay: Drug uptake in CD1 mouse cortex at 0.1 mCi, iv after 10 mins by gamma scintillation counting; format: ADME, organism-based; conditions: in vivo; in short: as §1
# Lung [49] = assay: Drug uptake in CD1 mouse lung at 0.1 mCi, iv after 10 mins by gamma scintillation counting; format: ADME, organism-based; conditions: in vivo; in short: as §2
structure (smiles),measurement,setting,value
Cc1ccccc1-c1nc2ccc(Oc3ccc(F)cc3)cc2c(=O)n1C[C@H]1CCCN([11CH3])C1,Drug uptake,Brain [1],0.54 % ID/g
same,Drug uptake,[2],15.57 % ID/g
same,Drug uptake,Hypothalamus [3],0.56 % ID/g
same,Drug uptake,[4],2.25 % ID/g
same,Drug uptake,[5],1.96 % ID/g
same,Drug uptake,Liver [6],18.63 % ID/g
same,Drug uptake,Cortex [7],0.6 % ID/g
same,Drug uptake,Cerebellum [8],0.63 % ID/g
same,Drug uptake,Heart [9],3.74 % ID/g
same,Drug uptake,Blood [10],1.87 % ID/g
same,Drug uptake,[11],10.77 % ID/g
same,Drug uptake,Cortex [12],0.65 % ID/g
same,Drug uptake,Brain [13],0.57 % ID/g
same,Drug uptake,Hypothalamus [14],0.58 % ID/g
same,Drug uptake,Blood [15],2.14 % ID/g
same,Drug uptake,Cerebellum [16],0.59 % ID/g
same,Drug uptake,Cerebellum [17],0.59 % ID/g
same,Drug uptake,Muscle tissue [18],2.09 % ID/g
same,Drug uptake,[19],1.07 % ID/g
same,logD,[20],4.1
same,Drug uptake,Brain [21],0.62 % ID/g
same,Drug uptake,Lung [22],14.74 % ID/g
same,Drug uptake,Hippocampus [23],0.65 % ID/g
same,Drug uptake,Hippocampus [24],0.59 % ID/g
same,Drug uptake,[25],1.39 % ID/g
same,Drug uptake,Heart [26],3.91 % ID/g
same,Drug uptake,Cerebellum [27],0.56 % ID/g
same,Drug uptake,Heart [28],5.11 % ID/g
same,Drug uptake,Muscle tissue [29],2.22 % ID/g
same,Drug uptake,Hippocampus [30],0.6 % ID/g
same,Drug uptake,Heart [31],2.94 % ID/g
same,Drug uptake,Lung [32],16.28 % ID/g
same,Drug uptake,Liver [33],14.77 % ID/g
same,Drug uptake,Hypothalamus [34],0.74 % ID/g
same,Drug uptake,[35],10.02 % ID/g
same,Drug uptake,Liver [36],14.6 % ID/g
same,Drug uptake,Blood [37],2.01 % ID/g
same,Drug uptake,Lung [38],24.02 % ID/g
same,Drug uptake,[39],7.87 % ID/g
same,Drug uptake,Hypothalamus [40],0.86 % ID/g
same,Drug uptake,Cortex [41],0.66 % ID/g
same,Drug uptake,Hippocampus [42],0.71 % ID/g
same,Drug uptake,Muscle tissue [43],3.79 % ID/g
same,Drug uptake,Blood [44],2.01 % ID/g
same,Drug uptake,Muscle tissue [45],3.02 % ID/g
same,Drug uptake,Liver [46],13.46 % ID/g
same,Drug uptake,Brain [47],0.54 % ID/g
same,Drug uptake,Cortex [48],0.63 % ID/g
same,Drug uptake,Lung [49],26.44 % ID/g
